Results of several laboratories.
Compare with care: the assays were run in different laboratories.
CDK6 with cyclin D1: Cyclin-dependent kinase 6, with cyclin D1 (CDK6, Homo sapiens, UniProt Q00534)
CDK6 with cyclin D3: Cyclin-dependent kinase 6, with cyclin D3 (CDK6, Homo sapiens, UniProt Q00534)
CDK6: Cyclin-dependent kinase 6 (CDK6, Homo sapiens, UniProt Q00534)

O=C1NC(=O)c2cc(Nc3ccc(F)cc3)c(Nc3ccc(F)cc3)cc21
remaining signal (CDK6 with cyclin D1; cell-free assay; 0.5 µM): 99%

CC(C)(C)c1nc2c(s1)c1nc(N)ncc1c1ccc(NS(=O)(=O)c3c(F)cccc3F)c(F)c12
remaining activity (CDK6 with cyclin D1; enzyme activity; inhibitor; radiometric; 1 µM): 113%

O=C(Nc1cnn(-c2csc(C(=O)NC3COC3)c2)c1)Nc1c(F)cccc1Cl
remaining activity (CDK6 with cyclin D3; enzyme activity; inhibitor; 5 µM): 92.6%

CN1CC(Oc2cnc(C#N)cc2-c2ccn3nc(NC(=O)C4CC4)cc3c2)C1
inhibition (CDK6 with cyclin D3; enzyme activity; inhibitor; 1 µM): -8%

CC(C)c1ccc(NC(=O)c2cccs2)c(-c2nc3ccccc3[nH]c2=O)c1
activity vs control (CDK6 with cyclin D3; enzyme activity; inhibitor; 1 µM): 114%

Nc1nc(Nc2ccc(S(N)(=O)=O)cc2)sc1C(=O)c1ccccc1[N+](=O)[O-]
inhibition (CDK6; enzyme activity; inhibitor; 0.1 µM): 85%

Cc1cc(NC(=O)c2cccc3cc(-c4cccc5[nH]nc(N)c45)ccc23)ccc1F
activity vs control (CDK6 with cyclin D3; enzyme activity; inhibitor; 0.1 µM): 94%

Cc1ccc(C(=O)NCc2ccsc2)cc1C#Cc1cn(C(C)C)c2ncnc(N)c12
activity vs control (CDK6 with cyclin D3; enzyme activity; inhibitor; 1 µM): 101%

Cn1cnc(Br)c1C1=CN(c2ncnc3[nH]cnc23)CCS1
inhibition (CDK6; enzyme activity; inhibitor; radiometric; 2 µM): 40.4%

N#CCCc1ccc2c(c1)-c1[nH]c3ccc([N+](=O)[O-])cc3c1CC(=O)N2
remaining signal (CDK6 with cyclin D3; cell-free assay; 0.5 µM): 26%

CNC(=O)c1cc(Oc2ccc(NC(=O)Nc3ccc(Cl)c(C(F)(F)F)c3)cc2)ccn1
inhibition (CDK6 with cyclin D3; enzyme activity; inhibitor; 10 µM): -5%

CC(C)(C)c1nc(-c2cccc(NS(=O)(=O)c3c(F)cccc3F)c2F)c(-c2ccnc(N)n2)s1
remaining activity (CDK6 with cyclin D3; enzyme activity; inhibitor; radiometric; 1 µM): 74%

Cc1ccc(Nc2nccc(N(C)c3ccc4c(C)n(C)nc4c3)n2)cc1S(N)(=O)=O
inhibition (CDK6 with cyclin D3; enzyme activity; inhibitor; 0.3 µM): -7%

O=C1Nc2ccc(Cl)cc2C1=Cc1cc(Cl)c(O)c(Cl)c1
remaining signal (CDK6 with cyclin D1; cell-free assay; 0.5 µM): 97%

O=C(Nc1cnn(-c2csc(C(=O)NC3COC3)c2)c1)Nc1ccccc1Cl
remaining activity (CDK6 with cyclin D3; enzyme activity; inhibitor; 5 µM): 114%

CC(C)(O)[C@H]1CC[C@H](Nc2ccc3ncc(-c4cccc(C(F)(F)F)c4)n3n2)CC1
remaining activity (CDK6 with cyclin D3; enzyme activity; inhibitor; 1 µM): 96.4%

CCN(CC)CCNC(=O)c1c(C)[nH]c(/C=C2\C(=O)Nc3ccc(F)cc32)c1C
inhibition (CDK6 with cyclin D3; enzyme activity; inhibitor; 10 µM): 73%
